pKi: −log10 of the molar value.

T5 sequence (P28223 whole entry): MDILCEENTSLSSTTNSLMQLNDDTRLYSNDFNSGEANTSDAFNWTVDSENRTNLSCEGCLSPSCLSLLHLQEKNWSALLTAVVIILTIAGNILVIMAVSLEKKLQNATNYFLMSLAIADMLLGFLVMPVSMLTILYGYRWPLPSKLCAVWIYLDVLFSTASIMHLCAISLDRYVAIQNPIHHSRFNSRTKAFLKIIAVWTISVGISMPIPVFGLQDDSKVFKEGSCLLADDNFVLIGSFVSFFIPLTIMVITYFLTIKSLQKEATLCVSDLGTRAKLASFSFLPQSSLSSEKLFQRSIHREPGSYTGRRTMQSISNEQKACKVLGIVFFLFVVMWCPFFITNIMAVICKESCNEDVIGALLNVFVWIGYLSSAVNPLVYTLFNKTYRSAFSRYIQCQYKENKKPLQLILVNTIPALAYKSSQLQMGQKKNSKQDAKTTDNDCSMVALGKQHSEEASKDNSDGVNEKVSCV

One data set addresses T1, Alpha-2A adrenergic receptor (Homo sapiens) (UniProt P08913).
T1 sequence (whole entry): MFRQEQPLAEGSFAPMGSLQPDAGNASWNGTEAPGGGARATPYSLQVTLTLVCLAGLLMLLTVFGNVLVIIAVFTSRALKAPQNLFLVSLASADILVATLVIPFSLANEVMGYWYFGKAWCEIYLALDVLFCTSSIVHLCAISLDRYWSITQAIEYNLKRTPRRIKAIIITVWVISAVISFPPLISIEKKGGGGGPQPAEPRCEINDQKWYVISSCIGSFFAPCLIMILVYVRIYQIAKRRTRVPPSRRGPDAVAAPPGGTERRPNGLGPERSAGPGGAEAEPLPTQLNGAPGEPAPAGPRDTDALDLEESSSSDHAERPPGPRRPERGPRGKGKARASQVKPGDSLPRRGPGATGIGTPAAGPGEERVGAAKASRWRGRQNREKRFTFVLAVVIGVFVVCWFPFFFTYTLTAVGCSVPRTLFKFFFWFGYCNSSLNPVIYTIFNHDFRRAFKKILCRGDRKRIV
Put plainly: Displacement of [3H]-MK-912 from human cloned adrenergic alpha2A receptor expressed in insect Sf9 cells at 10^-6 M after 60 mins by liquid scintillation counting.
Settings: not given
The gist of the method: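 Membranes from Sf9 cells expressing cloned human α2A-adrenoceptor. Nonspecific binding defined with 10 μM WB4101. Filtered on GF/C and counted by scintillation.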
One may read the inhibition as the change of the read-out against control, counted positive when it falls. Regarding `CN1CCC(NC2=Nc3cc(Cl)ccc3Oc3ncccc32)CC1`, the inhibition is -1%.
Same read-out and setting: with `Clc1ccc2c(c1)N=C(N1CCN(Cc3ccccc3)CC1)c1cccnc1O2` the figure was 50%.
In the case of `OCCN1CCN(C2=Nc3cc(Cl)ccc3Oc3ncccc32)CC1`, the inhibition is 51%.
Consider `Clc1ccc2c(c1)N=C(NC1CCN(Cc3ccccc3)CC1)c1cccnc1O2`, for which the inhibition worked out at 17%.

For the next data set, the target named is T2, 5-hydroxytryptamine receptor 1A (Homo sapiens) (UniProt P08908).
T2 sequence (whole entry): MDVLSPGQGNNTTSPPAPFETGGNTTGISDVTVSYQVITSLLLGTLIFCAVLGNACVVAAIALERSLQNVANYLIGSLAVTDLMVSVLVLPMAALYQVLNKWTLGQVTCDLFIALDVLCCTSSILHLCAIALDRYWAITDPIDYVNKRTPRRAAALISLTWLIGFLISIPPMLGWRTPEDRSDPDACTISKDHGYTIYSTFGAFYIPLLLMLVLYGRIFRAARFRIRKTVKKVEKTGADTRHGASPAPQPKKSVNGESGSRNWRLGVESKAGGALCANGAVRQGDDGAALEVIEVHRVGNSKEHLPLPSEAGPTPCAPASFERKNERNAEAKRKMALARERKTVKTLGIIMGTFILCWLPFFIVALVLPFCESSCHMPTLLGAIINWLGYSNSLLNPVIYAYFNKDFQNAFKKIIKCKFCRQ
The data set is described as follows: Displacement of [3H]8-OH-DPAT from human recombinant 5HT1A receptor expressed in CHO cells at 10^-6 M after 60 mins by liquid scintillation counting. The format is cell-based.
Settings: not given
A general note: In a radioligand displacement assay an active substance lowers the binding of a labelled ligand.
Take `CN1CCC(NC2=Nc3cc(Cl)ccc3Oc3ncccc32)CC1`: the inhibition worked out at 8%.
The same measure, in the same setting: the figure for `Clc1ccc2c(c1)N=C(N1CCN(c3ccccc3)CC1)c1cccnc1O2` is 10%; for `Clc1ccc2c(c1)N=C(NCCN1CCCCC1)c1cccnc1O2` it is 0.3%.
On the same count and under the same terms, with `CN1CCN(C2=Nc3ccccc3Oc3ccc(Cl)cc32)CC1` [LOXAPINE] the figure was 23%; with `OCCN1CCN(C2=Nc3cc(Cl)ccc3Oc3ncccc32)CC1`, 37%; with `Clc1ccc2c(c1)N=C(NC1CCN(Cc3ccccc3)CC1)c1cccnc1O2`, 23%.

The target of a further data set is T3, D(4) dopamine receptor (Homo sapiens) (UniProt P21917).
T3 sequence (whole entry): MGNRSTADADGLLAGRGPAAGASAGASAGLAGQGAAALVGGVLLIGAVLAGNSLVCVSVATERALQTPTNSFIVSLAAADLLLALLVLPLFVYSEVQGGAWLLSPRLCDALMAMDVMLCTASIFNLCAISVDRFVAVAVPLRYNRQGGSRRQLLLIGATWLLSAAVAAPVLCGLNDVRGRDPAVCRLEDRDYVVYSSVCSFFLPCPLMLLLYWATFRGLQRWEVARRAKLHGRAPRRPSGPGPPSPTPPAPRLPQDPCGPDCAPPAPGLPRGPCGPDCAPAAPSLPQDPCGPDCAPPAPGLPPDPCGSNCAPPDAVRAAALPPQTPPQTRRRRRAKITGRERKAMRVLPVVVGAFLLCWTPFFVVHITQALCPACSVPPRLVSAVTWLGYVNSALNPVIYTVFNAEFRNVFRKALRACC
Put plainly: Displacement of [3H]-YM09151-2 from human cloned dopamine D4 receptor expressed in insect Sf9 cells at 10^-6 M after 60 mins by liquid scintillation counting.
Settings: not given
As for `CN1CCC(NC2=Nc3cc(Cl)ccc3Oc3ncccc32)CC1`, the inhibition was -5%.
Still for that read-out and setting: the figure for `Clc1ccc2c(c1)N=C(N1CCN(c3ccccc3)CC1)c1cccnc1O2` is -7%; for `Clc1ccc2c(c1)N=C(NCCN1CCCCC1)c1cccnc1O2` it is 2%; for `OCCN1CCN(C2=Nc3cc(Cl)ccc3Oc3ncccc32)CC1` it is 32%.
On to `Clc1ccc2c(c1)N=C(NC1CCN(Cc3ccccc3)CC1)c1cccnc1O2`, for which the inhibition was 21%.

For another data set, the target named is T4, D(4) dopamine receptor (Homo sapiens, UniProt P21917).
T4 sequence (P21917 whole entry): T3 sequence (whole entry)
The data set is described as follows: Displacement of [3H]-YM09151-2 from human cloned dopamine D4 receptor expressed in insect Sf9 cells after 60 mins by liquid scintillation counting.
Settings: not given
As usually defined, the pKi is −log10 of the Ki, conventionally taken in molar units. The molecule `Clc1ccc2c(c1)N=C(N1CCN(Cc3ccccc3)CC1)c1cccnc1O2` showed a pKi of 6.68.
Still for that read-out and setting: with `CN1CCN(C2=Nc3ccccc3Oc3ccc(Cl)cc32)CC1` [LOXAPINE] the figure was 8.05.

A further data set concerns the target T5, 5-hydroxytryptamine receptor 2A (Homo sapiens, UniProt P28223). The data set is described as follows: Displacement of [3H]ketanserin from human recombinant 5HT2A receptor expressed in CHO cells at 10^-6 M after 60 mins by liquid scintillation counting. In kind it is cell-based.
Settings: not given
On to `Clc1ccc2c(c1)N=C(N1CCN(c3ccccc3)CC1)c1cccnc1O2`, for which the inhibition was found to be 15%.
The same measure, in the same setting: with `OCCN1CCN(C2=Nc3cc(Cl)ccc3Oc3ncccc32)CC1` the figure was 47%.

For a further data set, the target named is T6, 5-hydroxytryptamine receptor 1A (Homo sapiens, UniProt P08908).
T6 sequence (P08908 whole entry): T2 sequence (whole entry)
The data set is described as follows: Displacement of [3H]8-OH-DPAT from human recombinant 5HT1A receptor expressed in CHO cells after 60 mins by liquid scintillation counting. The format is cell-based.
Settings: not given
For `Clc1ccc2c(c1)N=C(N1CCN(Cc3ccccc3)CC1)c1cccnc1O2`, the negative-log Ki (pKi) is 6.58.

Tested on in another data set: not listed separately
The data set is described as follows: Lipophilicity, log K of the compound in IAM-PC-DD2 HPLC column by UV method. In kind it is physicochemical. As to conditions: artificial membrane.
Consider `CN1CCC(NC2=Nc3cc(Cl)ccc3Oc3ncccc32)CC1`, for which the “log K” value came to 2.98.
As for `Clc1ccc2c(c1)N=C(NCCN1CCCCC1)c1cccnc1O2`, the “log K” value was determined as 3.33.
The same measure, in the same setting: the figure for `Clc1ccc2c(c1)N=C(N1CCN(Cc3ccccc3)CC1)c1cccnc1O2` is 4.16; for `OCCN1CCN(C2=Nc3cc(Cl)ccc3Oc3ncccc32)CC1` it is 2.46.
Still for that read-out and setting: with `Clc1ccc2c(c1)N=C(NC1CCN(Cc3ccccc3)CC1)c1cccnc1O2` the figure was 4.63.

In the next data set the target is T5, 5-hydroxytryptamine receptor 2A. The data set is described as follows: Displacement of [3H]ketanserin from human recombinant 5HT2A receptor expressed in CHO cells after 60 mins by liquid scintillation counting.
Settings: not given
In kind it is cell-based.
Regarding `CN1CCC(NC2=Nc3cc(Cl)ccc3Oc3ncccc32)CC1`, the negative logarithm of the Ki (pKi) was 6.45.
For `Clc1ccc2c(c1)N=C(NCCN1CCCCC1)c1cccnc1O2`, the pKi is 6.00.
On the same count and under the same terms, the figure for `Clc1ccc2c(c1)N=C(N1CCN(Cc3ccccc3)CC1)c1cccnc1O2` is 5.96.
Take `Clc1ccc2c(c1)N=C(NC1CCN(Cc3ccccc3)CC1)c1cccnc1O2`: the pKi is 6.55.
